From ChEMBL document CHEMBL1121418, “Synthesis of syn and anti isomers of 6-[[(hydroxyimino)phenyl]methyl]-1-[(1-methylethyl)sulfonyl]-1H-benzimidazol-2-amine. Inhibitors of rhinovirus multiplication” (1980)
≈ marks a conversion by molar mass, not a printed value.

Columns and labels:
HeLa [1] = experiment: Dose required to prevent rhinovirus type 16 plaque formation in HeLa cells by 50%ug/mL of agar overlay; type: functional; conditions: Homo sapiens, read-out: ID50 (the source's name)
Outline: (§1)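 Confluent monolayers were infected with diluted virus and allowed to adsorb for 1 h at room temperature. They were then overlaid with 1% agarose mixed 1:1 with 2× MEM (Earle's salts, 2.5% FBS), containing compound diluted from a 10000 μg/mL Me2SO stock. Incubation was at 32 °C until control plaques reached 2–10 mm. Cells were fixed with formalin–sodium acetate and stained with crystal violet, and plaques were counted. Duplicate flasks were averaged, and ID50 was estimated by plotting results between 10% and 90% inhibition.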

HeLa [2] = experiment: Dose required to prevent rhinovirus type 50 plaque formation in HeLa cells by 50%ug/mL of agar overlay; type: functional; conditions: Homo sapiens, read-out: ID50 (the source's name)
Outline: (§2)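 Confluent monolayers in flasks received 0.3 mL of diluted virus and adsorbed 1 h at room temperature. They were then overlaid with 1% agarose plus 2× MEM (Earle's salts, 2.5% FBS, penicillin, streptomycin) containing compound diluted from a 10000 μg/mL Me₂SO stock. Flasks were held at 32 °C until control plaques reached 2–10 mm, then fixed with formalin-acetate and stained with crystal violet. Plaques were counted in duplicate flasks and averaged, and ID₅₀ was estimated by plotting the 10–90% inhibition points.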

HeLa [3] = experiment: Dose required to prevent rhinovirus type 3 plaque formation in HeLa cells by 50%ug/mL of agar overlay; type: functional; conditions: Homo sapiens, read-out: ID50 (the source's name); outline: as §2
HeLa [4] = experiment: Tested in plaque-reduction assay with rhinovirus type 20 at indicated concentration. and the number of plaque formed was reported at conc. 0.17 ug/mL; type: functional, Homo sapiens
Outline: (§3)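 Virus was adsorbed onto confluent monolayers for 1 h at room temperature. Monolayers were overlaid with a 1:1 mix of 1% agarose and 2× MEM (Earle's salts, 2.5% FBS) containing compound, diluted from a 10000 μg/mL Me2SO stock. Flasks were incubated at 32 °C until control plaques reached 2–10 mm. Cells were then fixed in 10% formalin–2% sodium acetate and stained with crystal violet, and plaques were counted. Counts from duplicate flasks were averaged.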

HeLa [5] = experiment: Tested in plaque-reduction assay with rhinovirus type 20 at indicated concentration. and the number of plaque formed was reported at conc. 0.08 ug/mL; type: functional, Homo sapiens; outline: as §3
HeLa [6] = experiment: Dose required to prevent rhinovirus type 33 plaque formation in HeLa cells by 50%ug/mL of agar overlay; type: functional; conditions: Homo sapiens, read-out: ID50 (the source's name); outline: as §1
HeLa [7] = experiment: Dose required to prevent rhinovirus type 61 plaque formation in HeLa cells by 50%ug/mL of agar overlay; type: functional; conditions: Homo sapiens, read-out: ID50 (the source's name); outline: as §1
HeLa [8] = experiment: Tested in plaque-reduction assay with rhinovirus type 20 at indicated concentration. and the number of plaque formed was reported at conc. 0.75 ug/mL; type: functional, Homo sapiens; outline: as §3
HeLa [9] = experiment: Dose required to prevent rhinovirus type 65 plaque formation in HeLa cells by 50%ug/mL of agar overlay; type: functional; conditions: Homo sapiens, read-out: ID50 (the source's name); outline: as §1
HeLa [10] = experiment: Percent reduction of plaque formation by rhinovirus type 20 in HeLa cells at conc. 0.75 ug/mL.; type: functional, Homo sapiens; outline: as §3
HeLa [11] = experiment: Tested in plaque-reduction assay with rhinovirus type 20 at indicated concentration. and the number of plaque formed was reported at conc. 0.00 ug/mL; type: functional, Homo sapiens; outline: as §3
HeLa [12] = experiment: Dose required to prevent rhinovirus type 20 plaque formation in HeLa cells by 50%ug/mL of agar overlay; type: functional; conditions: Homo sapiens, read-out: ID50 (the source's name); outline: as §1
HeLa [13] = experiment: Percent reduction of plaque formation by rhinovirus type 20 in HeLa cells at conc. 0.00 ug/mL.; type: functional, Homo sapiens; outline: as §3
HeLa [14] = experiment: Percent reduction of plaque formation by rhinovirus type 20 in HeLa cells at conc. 0.02 ug/mL.; type: functional, Homo sapiens; outline: as §3
HeLa [15] = experiment: Dose required to prevent rhinovirus type 69 plaque formation in HeLa cells by 50%ug/mL of agar overlay; type: functional; conditions: Homo sapiens, read-out: ID50 (the source's name); outline: as §1
HeLa [16] = experiment: Dose required to prevent rhinovirus type 15 plaque formation in HeLa cells by 50%ug/mL of agar overlay; type: functional; conditions: Homo sapiens, read-out: ID50 (the source's name); outline: as §1
HeLa [17] = experiment: Tested in plaque-reduction assay with rhinovirus type 20 at indicated concentration. and the number of plaque formed was reported at conc. 0.02 ug/mL; type: functional, Homo sapiens; outline: as §3
HeLa [18] = experiment: Tested in plaque-reduction assay with rhinovirus type 20 at indicated concentration. and the number of plaque formed was reported at conc. 0.04 ug/mL; type: functional, Homo sapiens; outline: as §3
HeLa [19] = experiment: Dose required to prevent rhinovirus type 37 plaque formation in HeLa cells by 50%ug/mL of agar overlay; type: functional; conditions: Homo sapiens, read-out: ID50 (the source's name); outline: as §2
HeLa [20] = experiment: Percent reduction of plaque formation by rhinovirus type 20 in HeLa cells at conc. 0.17 ug/mL.; type: functional, Homo sapiens; outline: as §3
HeLa [21] = experiment: Tested in plaque-reduction assay with rhinovirus type 20 at indicated concentration. and the number of plaque formed was reported at conc. 0.35 ug/mL; type: functional, Homo sapiens; outline: as §3
HeLa [22] = experiment: Dose required to prevent rhinovirus type 14 plaque formation in HeLa cells by 50%ug/mL of agar overlay; type: functional, Homo sapiens; outline: as §1
HeLa [23] = experiment: Percent reduction of plaque formation by rhinovirus type 20 in HeLa cells at conc. 0.04 ug/mL.; type: functional, Homo sapiens; outline: as §3
HeLa [24] = experiment: Dose required to prevent rhinovirus type 48 plaque formation in HeLa cells by 50%ug/mL of agar overlay; type: functional; conditions: Homo sapiens, read-out: ID50 (the source's name); outline: as §1
HeLa [25] = experiment: Percent reduction of plaque formation by rhinovirus type 20 in HeLa cells at conc. 0.35 ug/mL.; type: functional, Homo sapiens; outline: as §3
HeLa [26] = experiment: Dose required to prevent rhinovirus type 72 plaque formation in HeLa cells by 50%ug/mL of agar overlay; type: functional; conditions: Homo sapiens, read-out: ID50 (the source's name); outline: as §1
HeLa [27] = experiment: Dose required to prevent rhinovirus type 32 plaque formation in HeLa cells by 50%ug/mL of agar overlay; type: functional; conditions: Homo sapiens, read-out: ID50 (the source's name); outline: as §1
HeLa [28] = experiment: Percent reduction of plaque formation by rhinovirus type 20 in HeLa cells at conc. 0.08 ug/mL.; type: functional, Homo sapiens; outline: as §3
HeLa [29] = experiment: Dose required to prevent rhinovirus type 70 plaque formation in HeLa cells by 50%ug/mL of agar overlay; type: functional; conditions: Homo sapiens, read-out: ID50 (the source's name); outline: as §2
HeLa [30] = experiment: Tested in plaque-reduction assay with rhinovirus type 20 at indicated concentration. and the number of plaque formed was reported at conc. 3.0 ug/mL; type: functional, Homo sapiens; outline: as §3
HeLa [31] = experiment: Tested in plaque-reduction assay with rhinovirus type 20 at indicated concentration. and the number of plaque formed was reported at conc. 1.5 ug/mL; type: functional, Homo sapiens; outline: as §3
HeLa [32] = experiment: Percent reduction of plaque formation by rhinovirus type 20 in HeLa cells at conc. 1.5 ug/mL.; type: functional, Homo sapiens; outline: as §3
HeLa [33] = experiment: Percent reduction of plaque formation by rhinovirus type 20 in HeLa cells at conc. 3.0 ug/mL.; type: functional, Homo sapiens; outline: as §3

Row | SMILES | IC50 (HeLa [1]) [µg/mL] | IC50 (HeLa [2]) [µg/mL] | IC50 (HeLa [3]) [µg/mL] | No. of plaques (HeLa [4]) | No. of plaques (HeLa [5]) | IC50 (HeLa [6]) [µg/mL] | IC50 (HeLa [7]) [µg/mL] | No. of plaques (HeLa [8]) | IC50 (HeLa [9]) [µg/mL] | Reduction (HeLa [10]) [%] | No. of plaques (HeLa [11]) | IC50 (HeLa [12]) [µg/mL] | Reduction (HeLa [13]) [%] | IC50 (HeLa [15]) [µg/mL] | IC50 (HeLa [16]) [µg/mL] | IC50 (HeLa [19]) [µg/mL] | Reduction (HeLa [20]) [%] | No. of plaques (HeLa [21]) | IC50 (HeLa [24]) [µg/mL] | Reduction (HeLa [25]) [%] | also measured
1 | CC(C)S(=O)(=O)n1c(N)nc2ccc(/C(=N/O)c3ccccc3)cc21 [ENVIROXIME] | 0.02 (≈ 0.0558 µM) | > 0.01 | 0.04 (≈ 0.112 µM) | 0 | 0 | 0.01 (≈ 0.0279 µM) | 0.01 (≈ 0.0279 µM) | 0 | > 0.01 | 100 | 153 | 0.02 (≈ 0.0558 µM) | 0 | 0.01 (≈ 0.0279 µM) | 0.02 (≈ 0.0558 µM) | 0.04 (≈ 0.112 µM) | 100 | 0 | 0.03 (≈ 0.0837 µM) | 100 | Reduction (HeLa [14]): 55%; No. of plaques (HeLa [17]): 68; No. of plaques (HeLa [18]): 18; ID50 (HeLa [22]): 0.03 pug ml-1; Reduction (HeLa [23]): 87%; IC50 (HeLa [26]): 0.03 µg/mL (≈ 0.0837 µM); IC50 (HeLa [27]): 0.01 µg/mL (≈ 0.0279 µM); Reduction (HeLa [28]): 100%
2 | CC(C)S(=O)(=O)n1c(N)nc2ccc(/C(=N\O)c3ccccc3)cc21 [ZINVIROXIME] | 0.16 (≈ 0.446 µM) | 0.12 (≈ 0.335 µM) | 0.37 (≈ 1.03 µM) | 87 | 127 | 0.1 (≈ 0.279 µM) | 0.07 (≈ 0.195 µM) | 0 | 0.07 (≈ 0.195 µM) | 100 | 153 | 0.19 (≈ 0.53 µM) | 0 | 0.08 (≈ 0.223 µM) | 0.14 (≈ 0.391 µM) | 0.25 (≈ 0.697 µM) | 50 | 49 | 0.28 (≈ 0.781 µM) | 67 | IC50 (HeLa [29]): 0.06 µg/mL (≈ 0.167 µM); No. of plaques (HeLa [30]): 0; No. of plaques (HeLa [31]): 0; IC50 (HeLa [22]; Homo sapiens, HeLa, read-out: ID50 (the source's name)): 0.36 µg/mL (≈ 1 µM); Reduction (HeLa [32]): 100%; IC50 (HeLa [26]): 0.3 µg/mL (≈ 0.837 µM); Reduction (HeLa [33]): 100%; IC50 (HeLa [27]): 0.13 µg/mL (≈ 0.363 µM); Reduction (HeLa [28]): 16%
